Reference: ChEMBL document CHEMBL1142205 (Antimicrob Agents Chemother, 2007)
Active and inactive are the calls of the source. No cut-off for these calls is given here.

Experiments:
[1] = test system: Plasmodium falciparum; assay: Growth inhibition of chloroquine-resistant Plasmodium falciparum 7G8 at 20 uM; type: functional, organism-based
Outline: (§1)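 Sorbitol-synchronised ring-stage parasites were seeded at 0.5% parasitemia and 5% hematocrit in 24-well plates. […] Parasitemia was counted daily for 4 days on Giemsa-stained smears, as means of three replicate samples.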

[2] = test system: Plasmodium falciparum; assay: Inhibition of Plasmodium falciparum 3D7 recombinant GCN5 by HAT assay at 100 uM
Outline: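 Recombinant PfGCN5 HAT domain (30 ng) with 1 μg bovine core histones preincubated ± drug in HAT buffer, 30°C, 10 min, then 0.1 μCi [3H]acetyl-CoA for 10 min. Half spotted on P-81 filters, washed at pH 9.2, scintillation counted; half resolved by SDS-PAGE/fluorography. DMSO solvent control; triplicates.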

[3] = test system: Plasmodium falciparum; assay: Inhibition of nuclear GCN5 in Plasmodium falciparum after 8 hrs by liquid HAT assay at 25 to 100 uM
[4] = test system: Plasmodium falciparum; assay: Growth arrest of Plasmodium falciparum at 50 uM; type: functional, organism-based
Outline: (§2)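 Maturation assay: synchronized ring-stage parasites in 24-well plates with 50 μM drug and increasing mannitol concentrations. When control schizonts matured, schizonts per 5,000 red cells counted in each well.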

[5] = test system: Plasmodium falciparum; assay: Growth restoration of Plasmodium falciparum at 50 uM with 400 uM mannitol; type: functional, organism-based; outline: as §2
[6] = test system: Plasmodium falciparum; assay: Pro-oxidant activity in Plasmodium falciparum as increased ROS; type: functional, organism-based
Outline: (§3)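 Parasitized cells preloaded with 50 μM DCFH-DA, 37°C, 30 min, washed, then exposed to drug for 4 h, alone or with mannitol (50 μM) or ascorbic acid plus reduced glutathione (1 mM each). Flow cytometry at ex 485/em 535 nm; ROS taken as mean fluorescence intensity. SD from three experiments.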

[7] = test system: Plasmodium falciparum; assay: Inhibition of GCN5 in Plasmodium falciparum assessed as hyperacetylation of H3-K9 and H3-K14 at 20 uM after 12 hrs; conditions: 3D7, in the assay text read “hypoacetylation” for “hyperacetylation”
Outline: (§4)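 Unsynchronized 3D7 cultures exposed to 20 μM drug for 4 or 12 h (aliquots treated from 0 or 8 h, all harvested at 12 h), with or without 300 μM mannitol. Histones acid-extracted, equal amounts run on SDS-PAGE and immunoblotted with acetylation site-specific antibodies; anti-H4 as loading control.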

[8] = test system: Plasmodium falciparum; assay: Growth restoration of Plasmodium falciparum at 50 uM with 300 uM mannitol; type: functional, organism-based; outline: as §2
[9] = test system: Plasmodium falciparum; assay: Decreased reactive oxygen species in Plasmodium falciparum with 50 uM mannitol; type: functional, organism-based; outline: as §3
[10] = test system: Plasmodium falciparum; assay: Decreased reactive oxygen species in Plasmodium falciparum with 1 mM ascorbic acid and 1 mM reduced glutathione; type: functional, organism-based; outline: as §3
[11] = test system: Plasmodium falciparum; assay: Increase in intracellular reactive oxygen species in Plasmodium falciparum at 50 uM; type: functional, organism-based; outline: as §3
[12] = test system: Plasmodium falciparum; assay: Increased intracellular reactive oxygen species in Plasmodium falciparum at 1 uM; type: functional, organism-based; outline: as §3
[13] = test system: Plasmodium falciparum; assay: Activity of GCN5 in Plasmodium falciparum assessed as increase in acetylation of H3-K9 and H3-K14 at 20 uM in presence of mannitol; outline: as §4
[14] = test system: Plasmodium falciparum; assay: Restoration of nuclear GCN5 activity in Plasmodium falciparum at 50 uM in presence of 300 uM mannitol
[15] = test system: Plasmodium falciparum; assay: Restoration of nuclear GCN5 activity in Plasmodium falciparum at 50 uM in presence of 5000 units/ml catalase
[16] = test system: Plasmodium falciparum; assay: Restoration of nuclear GCN5 activity in Plasmodium falciparum at 50 uM in presence of 400 units/ml superoxide dismutase
[17] = test system: Plasmodium falciparum; assay: (§5) Antimalarial activity against chloroquine-susceptible Plasmodium falciparum D10; type: functional, organism-based
Outline: (§6)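 Asexual P. falciparum cultured in human O+ erythrocytes at 37°C under 5% CO2/3% O2 and sorbitol-synchronised. Ring stages were set at 1% parasitemia and 5% hematocrit in low-hypoxanthine medium, in triplicate. […] Uninfected-RBC counts were subtracted and IC50/IC90 taken by linear regression with 95% CI.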

[18] = test system: Plasmodium falciparum; assay: as §5; type: functional, organism-based; outline: as §6; remark: listed apart in the source
[19] = test system: Plasmodium falciparum; assay: Antimalarial activity against chloroquine-resistant Plasmodium falciparum Dd2; type: functional, organism-based; outline: as §6
[20] = test system: Plasmodium falciparum; assay: Antimalarial activity against chloroquine-resistant Plasmodium falciparum 7G8; type: functional, organism-based; outline: as §6
[21] = test system: Plasmodium falciparum; assay: Growth inhibition of chloroquine-susceptible Plasmodium falciparum 3D7 at 5 uM; type: functional, organism-based
Outline: (§7)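 Strain 3D7, sorbitol-synchronized rings, seeded at 0.5% parasitemia, 5% hematocrit in O+ erythrocytes, RPMI/Albumax medium, 37°C, 5% CO2/3% O2. Continuous exposure to 5 or 20 μM (or none); parasitemia counted daily for 4 days on Giemsa smears, three replicates per point.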

[22] = test system: Plasmodium falciparum; assay: Growth inhibition of chloroquine-susceptible Plasmodium falciparum 3D7 at 20 uM; type: functional, organism-based; outline: as §7
[23] = test system: Plasmodium falciparum; assay: Growth inhibition of chloroquine-resistant Plasmodium falciparum 7G8 at 5 uM; type: functional, organism-based; outline: as §1
[24] = test system: Plasmodium falciparum; assay: Increase of Plasmodium falciparum 3D7 mitochondrial DNA damage by real-time PCR analysis; type: functional
Outline: (§8)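 3D7 early trophozoites at 5% parasitemia and 5% hematocrit exposed to drug or DMSO for 6 h at 37°C. Genomic DNA by proteinase K/phenol-chloroform, quantified by dot blot; SYBR green real-time PCR on 1 ng DNA. Lesions derived from CT shift relative to control, control amplification efficiency set at 1.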

[25] = test system: Plasmodium falciparum; assay: Increase of Plasmodium falciparum 3D7 nuclear DNA damage by real-time PCR analysis; type: functional; outline: as §8
[26] = test system: Plasmodium falciparum; assay: Increased DNA damage in Plasmodium falciparum after 12 hrs in TUNEL assay; type: functional, organism-based
Outline: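 Ring-stage parasites exposed to 20 or 50 μM for 12 h, with or without 400 μM mannitol. Percoll-purified, fixed on poly-L-lysine slides, TUNEL with fluorescein-dUTP, propidium iodide counterstain. 300 cells scored per treatment for percent labeled; triplicate samples.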

COc1cc(/C=C/C(=O)CC(=O)/C=C/c2ccc(O)c(OC)c2)ccc1O [CURCUMIN]
Activity [1]: Active | inhibition [2]: 95% | Activity [3]: Active | Activity [4]: Active | Activity [5]: Active | Activity [6]: Dose-dependent effect | Activity [7]: Active | Activity [8]: Active | Activity [9]: Active | Activity [10]: Active | Activity [11]: Active | Activity [12]: Active | Activity [13]: Active | Activity [14]: Active | Activity [15]: Active | Activity [16]: Active | IC50 [17]: 22.9 µM | IC90 [17]: 41.3 µM | IC50 [18]: 22.9 µM | IC90 [18]: 41.3 µM | IC50 [19]: 27.4 µM | IC90 [19]: 49.4 µM | IC50 [20]: 29.6 µM | IC90 [20]: 53.3 µM | Activity [21]: Active | Activity [22]: Active | Activity [23]: Active | Activity [24]: Active | Activity [25]: Active | Activity [26]: Active
